Assay results from ChEMBL document CHEMBL4613248, “Twelfth-Position Deuteration of Nevirapine Reduces 12-Hydroxy-Nevirapine Formation and Nevirapine-Induced Hepatocyte Death” (J Med Chem, 2020).

Tests used:
Cytochrome P450 2B6 = target: T1, Cytochrome P450 2B6 (Homo sapiens, UniProt P20813); experiment: Drug metabolism assessed as human CYP2B6-mediated formation of 12-OHNVP at 10 uM pre-incubated for 30 mins followed by addition of NADPH regenerating reagents by uHPLC-MS analysis; assay type: ADME; details: recombinant enzyme
T1 sequence (P20813 whole entry): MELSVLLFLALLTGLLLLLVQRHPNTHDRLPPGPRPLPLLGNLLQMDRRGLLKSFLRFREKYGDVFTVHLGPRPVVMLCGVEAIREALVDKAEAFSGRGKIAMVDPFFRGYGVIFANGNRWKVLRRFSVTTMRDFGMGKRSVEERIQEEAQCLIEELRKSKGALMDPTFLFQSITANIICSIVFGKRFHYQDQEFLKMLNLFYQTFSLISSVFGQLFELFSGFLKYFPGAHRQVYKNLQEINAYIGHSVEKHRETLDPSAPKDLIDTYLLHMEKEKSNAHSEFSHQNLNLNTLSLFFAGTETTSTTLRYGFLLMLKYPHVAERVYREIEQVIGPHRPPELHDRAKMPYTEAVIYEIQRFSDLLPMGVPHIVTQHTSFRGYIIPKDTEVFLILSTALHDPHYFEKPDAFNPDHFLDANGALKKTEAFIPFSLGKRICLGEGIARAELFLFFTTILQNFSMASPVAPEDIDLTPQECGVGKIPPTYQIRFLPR
Summary of the method: (§1)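 Insect-cell microsomes with single cDNA-expressed human P450 (100 nM) in 0.1 M potassium phosphate; 10 μM substrate prewarmed 5 min at 37 °C with NADPH-regenerating system, reaction started by adding microsomes; 30 min at 37 °C, 0.1% DMSO. Stopped, dried, reconstituted in methanol; triple-quadrupole SRM (12-OH 283.1→223.0, 2-OH 283.1→160.9, 3-OH 283.1→241.9), peak height; three replicates, mean ± SD.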

Cytochrome P450 [1] = experiment: Drug metabolism in human liver microsomes assessed as Cytochrome P450-mediated formation of 2-OHNVP formation at 5 to 400 uM in presence of NADPH regenerating reagents by uHPLC-MS/MS analysis; assay type: ADME
Summary of the method: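 Pooled human liver microsomes (2.5 mg/mL) with NADPH-regenerating system, substrate 5–400 μM, 30 min at 37 °C, 0.1% DMSO (0.2% at 400 μM); 2- and 3-OH metabolites by uHPLC-MS/MS Orbitrap; three replicates, mean ± SD.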

Hepatocyte [2] = experiment: Induction of change in Acy3 protein expression in C57BL/6J mouse primary hepatocytes at 400 uM incubated for 8 hrs by relative-quantitation label-free proteomics analysis relative to NVP; assay type: cell-based
Summary of the method: (§2)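 Fresh primary hepatocytes from male C57BL/6J mice aged 8–13 weeks, adhered overnight, then given fresh medium containing compound (400 μM), NVP (400 μM) or vehicle (0.2% DMSO) for 8 h. Lysate reduced (DTT) and alkylated (iodoacetamide), acetone-precipitated and digested with trypsin. Label-free Top10 nanoLC-MS with precursor ion area quantitation; unpaired t test P values, Cohen's d effect size.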

Hepatocyte [3] = experiment: Induction of change in KlAA2013 protein expression in human primary hepatocytes at 10 uM incubated for 48 hrs by relative-quantitation label-free proteomics analysis relative to NVP; assay type: cell-based
Summary of the method: as §2, with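 “Cryoplateable pooled human” for “Fresh primary”, “(10 mixed-sex donors per pool; three pools),” for “from male C57BL/6J mice aged 8–13 weeks,”, “(10” for “(400”, “(0.1%” for “(0.2%”, “48” for “8”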

[4] = Drug metabolism in C57BL/6J mouse primary hepatocytes assessed as Cytochrome P450-mediated formation of 12-OHD2NVP at 10 uM incubated for 24 hrs by uHPLC-MS analysis; assay type: ADME, cell-based
Summary of the method: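 Fresh hepatocytes from male C57BL/6J mice (8–13 weeks), adhered overnight, then 10 μM substrate or vehicle (0.1% DMSO) for 24 h. Medium extracted with acetonitrile (50% final), dried, reconstituted in methanol; uHPLC-Orbitrap targeted SIM plus PRM (monooxygenated metabolites) or high-resolution ions (O-glucuronides, 459.1510/462.1700 ±5 ppm); four experimental replicates.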

Hepatocyte [5] = experiment: Induction of change in Manf protein expression in C57BL/6J mouse primary hepatocytes at 400 uM incubated for 8 hrs by relative-quantitation label-free proteomics analysis relative to NVP; assay type: cell-based; summary of the method: as §2
Hepatocyte [6] = experiment: Induction of change in Igfbp1 protein expression in C57BL/6J mouse primary hepatocytes at 400 uM incubated for 8 hrs by relative-quantitation label-free proteomics analysis relative to NVP; assay type: cell-based; summary of the method: as §2
Hepatocyte [7] = experiment: Induction of change in Tf protein expression in C57BL/6J mouse primary hepatocytes at 400 uM incubated for 8 hrs by relative-quantitation label-free proteomics analysis relative to NVP; assay type: cell-based; summary of the method: as §2
Cytochrome P450 [8] = experiment: Drug metabolism in human primary hepatocytes assessed as Cytochrome P450-mediated formation of 2-OHNVP at 10 uM incubated for 24 to 48 hrs by uHPLC-MS analysis; assay type: ADME, cell-based
Summary of the method: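 Cryoplateable pooled human hepatocytes (10 mixed-sex donors per pool, three lots), adhered overnight, then 10 μM substrate or vehicle (0.1% DMSO) for 24 or 48 h in InVitroGRO CP medium. Medium extracted with 50% acetonitrile, dried, reconstituted in methanol; uHPLC-Orbitrap MS/MS for monooxygenated metabolites, high-resolution MS for O-glucuronide.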

Hepatocyte [9] = experiment: Induction of change in 5-Mar protein expression in C57BL/6J mouse primary hepatocytes at 400 uM incubated for 8 hrs by relative-quantitation label-free proteomics analysis relative to NVP; assay type: cell-based; summary of the method: as §2
Cytochrome P450 2C8 = target: T2, Cytochrome P450 2C8 (Homo sapiens, UniProt P10632); experiment: Drug metabolism assessed as human CYP2C8-mediated formation of 12-OHNVP at 10 uM […] by uHPLC-MS analysis; assay type: ADME; details: recombinant enzyme; summary of the method: as §1
T2 sequence (P10632 whole entry): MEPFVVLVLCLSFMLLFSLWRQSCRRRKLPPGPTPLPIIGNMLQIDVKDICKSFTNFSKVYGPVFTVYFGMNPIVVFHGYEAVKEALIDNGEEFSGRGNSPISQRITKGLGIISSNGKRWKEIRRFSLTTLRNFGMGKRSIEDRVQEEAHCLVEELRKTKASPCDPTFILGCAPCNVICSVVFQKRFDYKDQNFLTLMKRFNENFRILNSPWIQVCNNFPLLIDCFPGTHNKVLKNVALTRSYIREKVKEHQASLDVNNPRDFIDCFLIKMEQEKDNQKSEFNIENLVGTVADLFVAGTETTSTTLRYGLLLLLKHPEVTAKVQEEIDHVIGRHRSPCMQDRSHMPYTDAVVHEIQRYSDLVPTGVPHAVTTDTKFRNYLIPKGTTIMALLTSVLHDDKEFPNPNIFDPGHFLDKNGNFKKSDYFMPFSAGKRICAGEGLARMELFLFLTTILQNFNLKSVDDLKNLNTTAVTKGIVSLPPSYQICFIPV

Hepatocyte [10] = experiment: Induction of change in TMED9 protein expression in human primary hepatocytes at 10 uM incubated for 48 hrs by relative-quantitation label-free proteomics analysis relative to NVP; assay type: cell-based
Summary of the method: as §2, with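 “Cryoplateable pooled human” for “Fresh primary”, “(10 mixed-sex donors per pool; three pools),” for “from male C57BL/6J mice aged 8–13 weeks,”, “(10” for “(400”, “(0.1%” for “(0.2%”, “48” for “8”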

Hepatocyte [11] = experiment: Induction of change in CYC1 protein expression in human primary hepatocytes at 10 uM incubated for 48 hrs by relative-quantitation label-free proteomics analysis relative to NVP; assay type: cell-based
Summary of the method: as §2, with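 “Cryoplateable pooled human” for “Fresh primary”, “(10 mixed-sex donors per pool; three pools),” for “from male C57BL/6J mice aged 8–13 weeks,”, “(10” for “(400”, “(0.1%” for “(0.2%”, “48” for “8”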

In the case of `[2H]C([2H])([2H])c1ccnc2c1NC(=O)c1cccnc1N2C1CC1`, the Drug metabolism (Cytochrome P450 2B6) was “Metabolite_Detected”, the Drug metabolism (Cytochrome P450 [1]) was “Metabolite_Detected” and the “fold change (FC)” value (Hepatocyte [2]) was 1.6. For the same molecule, the “fold change (FC)” value (Hepatocyte [3]) was 1.36, the Drug metabolism [4] was “Metabolite_Detected” and the “fold change (FC)” value (Hepatocyte [5]) was 1.3. The “fold change (FC)” value (Hepatocyte [6]) was 4.7, the “fold change (FC)” value (Hepatocyte [7]) was -1.52 and the Drug metabolism (Cytochrome P450 [8]) was “Metabolite_Detected”. For the same molecule, the “fold change (FC)” value (Hepatocyte [9]) was -2.14, the Drug metabolism (Cytochrome P450 2C8) was “Metabolite_Detected” and the “fold change (FC)” value (Hepatocyte [10]) was -1.93. For the same molecule, the “fold change (FC)” value (Hepatocyte [11]) was -1.4.
